Experimental data: ChEMBL document CHEMBL1144558, “Potent anticancer activities of novel aminophenol analogues against various cancer cell lines” (2007)
Activity calls are given as the source filed them. No cut-off for these calls is given here.

Legend:
MCF7 [1] = test: Growth inhibition of human estrogen receptor deficient adriamycin-resistant MCF7 cells at 4 uM after 68 hrs relative to control; type: functional; settings: MCF7, 68 h
In short: (§1)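 Adherent cells trypsinized, seeded at 0.5 × 10^4 cells/ml in RPMI 1640 with 10% FBS (maintenance medium also 10 mM HEPES pH 7.3), 37 °C, 5% CO2. Compound (4 µM) added after 1 day; 68 h exposure. Viable cells by MTT; % net growth = (treated − initial absorbance)/(control − initial absorbance) × 100. Mean of ≥3 (MCF-7 lines) or ≥4 (DU-145, HepG2) measurements.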

HL-60 [2] = test: Growth inhibition of human HL60 cells at 4 uM after 72 hrs relative to control; type: functional; settings: HL-60, 72 h
DU-145 = test: Growth inhibition of human DU145 cells at 4 uM after 68 hrs relative to control; type: functional; settings: DU-145, 68 h; in short: as §1
HepG2 = test: Growth inhibition of human HepG2 cells at 4 uM after 68 hrs relative to control; type: functional; settings: HepG2, 68 h; in short: as §1
MCF7 [3] = test: Growth inhibition of human estrogen receptor expressing MCF7 cells at 4 uM after 68 hrs relative to control; type: functional; settings: MCF7, 68 h; in short: as §1
HL-60 [4] = test: Induction of apoptosis in human HL60 cells assessed as DNA fragmentation at 4 uM after 20 hrs; type: functional, cell-based
In short: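 Cells at 2 × 10^5 cells/ml in RPMI/10% FBS treated 20 h with 4 µM compound (DMSO control). Washed in PBS pH 7.2, lysed with proteinase K, RNase A and 1% SDS at 37 °C for 30 min, then NaI/isopropanol DNA extraction at 60 °C. DNA run on 2% agarose gel, stained with ethidium bromide, scored for ladder.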

CCCCCCCCCC(=O)Nc1ccc(O)cc1
inhibition at 4 µM (MCF7 [1]): 23% | inhibition at 4 µM (HL-60 [2]): 6% | inhibition at 4 µM (DU-145): 51% | inhibition at 4 µM (HepG2): 26% | inhibition at 4 µM (MCF7 [3]): 30%

CCCCCCCCCCCCNc1ccc(O)cc1
Activity (HL-60 [4]): Active | inhibition at 4 µM (MCF7 [1]): 100% | inhibition at 4 µM (HL-60 [2]): 72% | inhibition at 4 µM (DU-145): 73% | inhibition at 4 µM (HepG2): 13% | inhibition at 4 µM (MCF7 [3]): 66%

CCCCCCCCCCCC(=O)Nc1ccc(O)cc1
inhibition at 4 µM (MCF7 [1]): 21% | inhibition at 4 µM (HL-60 [2]): 6% | inhibition at 4 µM (DU-145): 41% | inhibition at 4 µM (HepG2): 22% | inhibition at 4 µM (MCF7 [3]): 22%

CC1=C(/C=C/C(C)=C/C=C/C(C)=C/C(=O)Nc2ccc(O)cc2)C(C)(C)CCC1 [FENRETINIDE]
inhibition at 4 µM (MCF7 [1]): 60% | inhibition at 4 µM (HL-60 [2]): 55% | inhibition at 4 µM (DU-145): 41% | inhibition at 4 µM (HepG2): 27% | inhibition at 4 µM (MCF7 [3]): 62%

CC1=C(/C=C/C(C)=C/C=C/C(C)=C/C(=O)O)C(C)(C)CCC1 [TRETINOIN]
inhibition at 4 µM (MCF7 [1]): 12% | inhibition at 4 µM (HL-60 [2]): 42% | inhibition at 4 µM (DU-145): 46% | inhibition at 4 µM (HepG2): 13% | inhibition at 4 µM (MCF7 [3]): 74%

CCCCCCCCCCNc1ccc(O)cc1
Activity (HL-60 [4]): Active | inhibition at 4 µM (MCF7 [1]): 100% | inhibition at 4 µM (HL-60 [2]): 66% | inhibition at 4 µM (DU-145): 66% | inhibition at 4 µM (HepG2): 17% | inhibition at 4 µM (MCF7 [3]): 57%
